Results from ChEMBL document CHEMBL1137257, “Synthesis and evaluation of thiazepines as interleukin-1beta converting enzyme (ICE) inhibitors” (Bioorg Med Chem Lett, 2006).

Legend:
[1] = molecular target: T1, Caspase-1 (Homo sapiens, UniProt P29466); experiment: Inhibition of ICE
T1 sequence (P29466 whole entry): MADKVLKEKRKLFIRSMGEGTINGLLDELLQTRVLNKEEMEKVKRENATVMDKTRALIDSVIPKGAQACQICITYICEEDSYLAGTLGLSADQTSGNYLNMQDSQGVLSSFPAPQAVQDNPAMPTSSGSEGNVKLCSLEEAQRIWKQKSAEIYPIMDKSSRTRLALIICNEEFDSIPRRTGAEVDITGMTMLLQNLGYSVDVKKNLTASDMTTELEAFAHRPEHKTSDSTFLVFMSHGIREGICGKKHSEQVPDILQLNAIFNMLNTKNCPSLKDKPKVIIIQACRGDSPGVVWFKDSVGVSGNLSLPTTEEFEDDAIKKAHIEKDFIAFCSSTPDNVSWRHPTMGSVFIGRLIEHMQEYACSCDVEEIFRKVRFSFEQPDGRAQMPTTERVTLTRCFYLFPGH
Summary of the method: (§1)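 Isolated enzymes (ICE, caspase-3, caspase-8) were assayed with fluorogenic substrates following the supplier's kit protocol. Cleavage was followed for 30 min at 37 °C by fluorescence (excitation 390 nm, emission 460 nm). IC50 was calculated as [I]/((Vo/Vi) − 1) from the initial velocities with (Vi) and without (Vo) inhibitor.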

[2] = molecular target: Caspase-8 (Homo sapiens, UniProt Q14790); experiment: Inhibition of Caspase 8; summary of the method: as §1
[3] = tested on: THP-1; experiment: Inhibition of LPS-induced ILbeta1 release in human THP1 cells; format: functional, cell-based
Summary of the method: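 Human monocytic THP-1 cells (2 × 10⁶/ml, RPMI 1640) were preincubated 15 min with or without compound added as DMSO solutions, with test concentrations starting at 1 nM. Cells were then stimulated with LPS for 4 h and centrifuged. Inhibition of IL-1β production was measured.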

[4] = organism: Homo sapiens; experiment: Selectivity for ICE over Caspase 8
[5] = molecular target: T2, Caspase-3 (Homo sapiens, UniProt P42574); experiment: Inhibition of Caspase 3; summary of the method: as §1
T2 sequence (P42574 whole entry): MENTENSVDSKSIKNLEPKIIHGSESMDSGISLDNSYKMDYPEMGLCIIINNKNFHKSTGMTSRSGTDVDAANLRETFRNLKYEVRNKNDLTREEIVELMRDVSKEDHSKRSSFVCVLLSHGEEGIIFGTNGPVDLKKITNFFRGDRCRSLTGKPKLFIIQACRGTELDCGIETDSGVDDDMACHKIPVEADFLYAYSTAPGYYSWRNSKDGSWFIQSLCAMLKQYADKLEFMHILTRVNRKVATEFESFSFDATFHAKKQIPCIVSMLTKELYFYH

Caspase-8, sequence (Q14790 217-374 limits assumed): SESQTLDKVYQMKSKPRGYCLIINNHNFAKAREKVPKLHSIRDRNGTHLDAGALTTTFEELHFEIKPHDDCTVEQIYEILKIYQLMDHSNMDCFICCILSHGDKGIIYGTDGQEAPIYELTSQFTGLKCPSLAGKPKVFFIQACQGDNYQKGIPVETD
Caspase-8, sequence (Q14790 385-479 limits assumed): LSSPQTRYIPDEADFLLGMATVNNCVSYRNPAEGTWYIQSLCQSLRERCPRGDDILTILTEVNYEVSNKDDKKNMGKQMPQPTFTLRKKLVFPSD

| SMILES | IC50 [1] [nM] | IC50 [2] [nM] | IC50 [3] [nM] | Selectivity ratio [4] | IC50 [5] [nM] |
| --- | --- | --- | --- | --- | --- |
| O=C(CN1CCSC[C@H](NC(=O)c2nccc3ccccc23)C1=O)N[C@H]1CC(=O)OC1O (some centres undefined) | 70 | 7000 | 730 | > 100 | > 10000 |
| O=C(CN1CCSC[C@H](NC(=O)c2ccccc2)C1=O)N[C@H]1CC(=O)OC1O (some centres undefined) | 350 | 5200 | 1700 | > 100 | > 10000 |
| CCO[C@@H]1OC(=O)C[C@@H]1NC(=O)[C@@H]1CCCN2C(=O)CC[C@H](NC(=O)c3nccc4ccccc34)C(=O)N12 [PRALNACASAN] | – | – | 190 | – | 1300 |
| O=C(CN1CCSC[C@H](NC(=O)c2ccc3ccccc3c2)C1=O)N[C@H]1CC(=O)OC1O (some centres undefined) | 30 | 9400 | 480 | > 100 | > 10000 |
| O=C(CN1CCSC[C@H](NC(=O)c2cccc(C(F)(F)F)c2)C1=O)N[C@H]1CC(=O)OC1O (some centres undefined) | 150 | > 10000 | 1000 | > 100 | > 10000 |
| O=C(CN1CCS(=O)(=O)C[C@H](NC(=O)c2cccc(C(F)(F)F)c2)C1=O)N[C@H]1CC(=O)OC1O (some centres undefined) | – | – | 3400 | > 100 | – |

Second part, the compound after the results:

| IC50 [1] [nM] | IC50 [2] [nM] | IC50 [3] [nM] | Selectivity ratio [4] | IC50 [5] [nM] | SMILES |
| --- | --- | --- | --- | --- | --- |
| 150 | > 10000 | 1100 | > 100 | > 10000 | O=C(CN1CCS(=O)(=O)C[C@H](NC(=O)c2ccc3ccccc3c2)C1=O)N[C@H]1CC(=O)OC1O (some centres undefined) |
| 2300 | > 10000 | 3200 | > 100 | > 10000 | O=C(CN1CCS(=O)(=O)C[C@H](NC(=O)c2ccccc2)C1=O)N[C@H]1CC(=O)OC1O (some centres undefined) |
| 80 | 9500 | 640 | > 100 | > 10000 | O=C(CN1CCSC[C@H](NC(=O)c2cc3ccccc3s2)C1=O)N[C@H]1CC(=O)OC1O (some centres undefined) |
| 130 | 5000 | 1400 | > 100 | > 10000 | O=C(CN1CCS(=O)(=O)C[C@H](NC(=O)c2nccc3ccccc23)C1=O)N[C@H]1CC(=O)OC1O (some centres undefined) |
| 320 | 8500 | 1700 | > 100 | > 10000 | O=C(CN1CCS(=O)(=O)C[C@H](NC(=O)c2cc3ccccc3s2)C1=O)N[C@H]1CC(=O)OC1O (some centres undefined) |
